Screening data from PubChem BioAssay.
Compounds with a hit are over-represented: about 4.6% of the library has one in this group of screens.
Rtt109 HAT inh: inhibitors of C. albicans Rtt109/Vps75 HAT, primary screen, biochemical, ThioGlo CoA-SH fluorescence, plate reader | Histone acetyltransferase RTT109 (Candida albicans (strain SC5314 / ATCC MYA-2876)), … | purified Rtt109/Vps75, 4 h | inhibition, % at 34.9 µM | 330,000 tested, 0.16% active | AID 540336, 2011;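 active = inhibition of at least 50% in every replicate; inconclusive = best replicate reaches 50% inhibition but some replicates fall short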
Target sequence (Q5AAJ8 whole entry, looked up): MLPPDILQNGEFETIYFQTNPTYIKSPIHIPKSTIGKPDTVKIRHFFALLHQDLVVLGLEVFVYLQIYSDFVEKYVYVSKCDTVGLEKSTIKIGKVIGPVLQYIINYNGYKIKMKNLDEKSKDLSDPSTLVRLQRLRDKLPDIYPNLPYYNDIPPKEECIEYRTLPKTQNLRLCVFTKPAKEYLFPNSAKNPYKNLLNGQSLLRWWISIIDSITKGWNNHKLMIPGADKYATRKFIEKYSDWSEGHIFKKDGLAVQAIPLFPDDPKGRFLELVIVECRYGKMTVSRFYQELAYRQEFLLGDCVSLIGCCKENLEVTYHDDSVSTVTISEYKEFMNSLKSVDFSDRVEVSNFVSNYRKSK
UCH37 inh: inhibitors of human UCH37 deubiquitinase, primary screen, biochemical, Ub-AMC cleavage, fluorescence; Ubiquitin carboxyl-terminal hydrolase isozyme L5 (Homo sapiens), Q9Y5K5; purified proteasome/UCH37; inhibition, % (no concentration beside the values); 330,000 tested, 0.33% active; AID 588478, 2011;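 active = mean inhibition over replicate wells above about 20%, limit read from the data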
Target sequence (Q9Y5K5 whole entry, looked up): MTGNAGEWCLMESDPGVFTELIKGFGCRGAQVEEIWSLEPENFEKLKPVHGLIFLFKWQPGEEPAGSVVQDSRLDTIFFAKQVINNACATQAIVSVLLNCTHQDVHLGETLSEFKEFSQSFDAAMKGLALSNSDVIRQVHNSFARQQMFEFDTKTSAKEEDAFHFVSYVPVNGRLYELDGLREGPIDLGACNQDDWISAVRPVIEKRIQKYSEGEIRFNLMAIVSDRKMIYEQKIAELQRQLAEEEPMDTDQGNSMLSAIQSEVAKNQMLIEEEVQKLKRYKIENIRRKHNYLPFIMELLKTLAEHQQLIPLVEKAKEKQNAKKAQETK
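Reagent: Ub-AMC substrate; assay system: Proteasome-associated human UCH37 deubiquitinase; controls: no-proteasome and no-compound wells; read-out: % inhibition of Ub-AMC cleavage fluorescence; timing: 30 min preincubation with enzyme, 25 min cleavage at room temperature; signal: AMC fluorescence from Ub-AMC cleavage, excitation 355 nm, emission 460 nm; buffer or medium: Tris-HCl pH 7.4 plus ovalbumin, ATP-MgCl2, DTT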
PfM18AAP inh: PfM18AAP inhibitors, malaria aminopeptidase, primary screen, biochemical, QFRET, recombinant enzyme; M18 aspartyl aminopeptidase (Plasmodium falciparum 3D7); H-Glu-NHMec fluorogenic cleavage; inhibition, % at 7.35 µM; 290,000 tested, 1.2% active;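 active = inhibition above the campaign mean inhibition over all tested compounds plus 3 SD, cut at about 28% in these data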
HDAC3 inhib: HDAC3 deacetylase inhibitors, primary screen, biochemical, fluorescence, cell-free homogeneous; 320,000 tested, 0.15% active; recombinant HDAC3, fluorogenic peptide/trypsin coupled; Histone deacetylase 3 (Homo sapiens), O15379; inhibition, % at 8.3 µM; in the data active = inhibition above about 26%, passing the limit was not always enough; inconclusive = no clear call, values can overlap the other calls
FAS TE block: FAS thioesterase domain inhibitors, primary screen, biochemical, fluorescence intensity, uHTS; AID 602261, 2012; Fatty acid synthase (Homo sapiens), P49327; recombinant FAS-TE, OMFH fluorogenic substrate, fluorescence endpoint; 360,000 tested, 0.67% active; inhibition, % at 15 µM;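 active = compounds whose normalised, plate-corrected inhibition of enzyme fluorescence in the single-dose primary screen is 50% or more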
ALR H2O2 inh: inhibitors of human ALR sulfhydryl oxidase, primary screen, biochemical, H2O2 detection, HRP-luminol luminescence, single point; purified ALR, DTT oxidation; inhibition, % (test concentration not listed); 290,000 tested, 3.8% active; AID 485317, 2010;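 active = mean replicate inhibition above about 79%, with every replicate also reaching it, limit read from the data; inconclusive = only one of the two criteria met; inactive = mean below limit and not every replicate reaching it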
Each line names hits and unclear results; the compound was inactive in the other large screens; ! = a repeat was not active.

CCCCC(CCCC)=NN=Cc1c(O)n(CC)c2cc(C3=NNC(=O)CC3)ccc12	none (no result: Rtt109 HAT inh, PfM18AAP inh, HDAC3 inhib, FAS TE block, ALR H2O2 inh)
COc1cc(NC(=S)Nc2cccc(Cl)c2Cl)c(OC)cc1Cl	PfM18AAP inh 29
CCc1ccc(C=c2sc(=CC(=O)C(C)(C)C)[nH]c2=O)cc1	none (no result: Rtt109 HAT inh, PfM18AAP inh, HDAC3 inhib, FAS TE block, ALR H2O2 inh)
CCCCCOCC1CC(CC(C)=NNC(N)=S)C(=O)O1 (centres undefined)	none (no result: Rtt109 HAT inh, PfM18AAP inh, HDAC3 inhib, FAS TE block, ALR H2O2 inh)
O=C(CSC1=Nc2ccccc2C2CC=NN12)Nc1ccc2c(c1)OCO2 (centres undefined)	Rtt109 HAT inh inconclusive (no result: HDAC3 inhib, ALR H2O2 inh)
Cc1noc(NS(=O)(=O)c2ccc(NC(=O)CSc3nc4c(cc3C#N)CCC4)cc2)c1C	ALR H2O2 inh 98.3
O=C(c1ccccc1)n1nnc2ccccc21	HDAC3 inhib 96 (no result: UCH37 inh)
Cn1c(SCc2cccc([N+](=O)[O-])c2)nc2c(c1=O)SCC2	ALR H2O2 inh 99
Cc1c(N=Cc2ccncc2)c(=O)n(-c2ccccc2)n1C	none
COc1cccc(NC(=O)CSc2nc(=O)n(CCN(C)C)c3c2CCCC3)c1	ALR H2O2 inh 97 (no result: PfM18AAP inh)
Cc1ccc(C(=O)n2nc(-c3ccco3)nc2N)cc1	HDAC3 inhib 40
S=C(NCCCNC(=S)Nc1ccccc1)Nc1ccccc1	none
CS(=O)(=O)c1ccc(C(=O)Nc2cccc(-c3nc4ccccc4[nH]3)c2)cc1	ALR H2O2 inh 99
Cc1cc(=O)[nH]c(NN=C/C=C/c2ccccc2)n1	none (no result: Rtt109 HAT inh, PfM18AAP inh, HDAC3 inhib, FAS TE block, ALR H2O2 inh)
CCOc1ccc(N=Nc2c(=O)[nH]n3c(=O)c4c([nH]c23)CCCC4)cc1	UCH37 inh 25
CCN1C(=O)[C@H]2[C@@H](c3ccc(C)cc3)N3C(=O)N(c4ccc(OC)cc4)C(=O)[C@@]3(Cc3ccc(Cl)cc3)[C@H]2C1=O	none
CC(=NNC(=O)CNC(=O)c1ccccc1F)c1ccc2c(c1)CCCC2	none (no result: Rtt109 HAT inh, PfM18AAP inh, HDAC3 inhib, FAS TE block, ALR H2O2 inh)
CC(=NNC(=O)Nc1ccccc1)c1ccccc1	none (no result: Rtt109 HAT inh, PfM18AAP inh, HDAC3 inhib, FAS TE block, ALR H2O2 inh)
CON=Cc1ccc(N2CCCC2)c([N+](=O)[O-])c1	none (no result: Rtt109 HAT inh, PfM18AAP inh, HDAC3 inhib, FAS TE block, ALR H2O2 inh)
C/C(C=NNC(=O)c1cc(C(C)C)[nH]n1)=C\c1ccccc1	none (no result: Rtt109 HAT inh, PfM18AAP inh, HDAC3 inhib, FAS TE block, ALR H2O2 inh)
CC1CCCC(C)N1N=C/C=C/c1ccccc1[N+](=O)[O-] (centres undefined)	none (no result: Rtt109 HAT inh, PfM18AAP inh, HDAC3 inhib, FAS TE block, ALR H2O2 inh)
CN=c1scc(-c2ccccc2F)n1N=Cc1ccc(O)c(O)c1O	none (no result: Rtt109 HAT inh, PfM18AAP inh, HDAC3 inhib, FAS TE block, ALR H2O2 inh)
COc1ccc(C=NNC(=O)c2cc(-c3cccnc3)nc3ccccc23)c(OC)c1	none (no result: Rtt109 HAT inh, PfM18AAP inh, HDAC3 inhib, FAS TE block, ALR H2O2 inh)
COc1ccc(N(C(C)=O)S(=O)(=O)c2cccs2)cc1	none
O=C(NN=Cc1ccc(COc2ccc(Br)cc2)o1)c1ccc2c(c1)OCO2	none (no result: Rtt109 HAT inh, PfM18AAP inh, HDAC3 inhib, FAS TE block, ALR H2O2 inh)
COc1ccc(N2C(=O)[C@@H]3[C@H](C2=O)[C@H]2c4ccccc4C=CN2[C@@H]3C(=O)Nc2ccccc2)cc1	UCH37 inh 30.4
N#CC(Cn1c[n+](NC(=O)Nc2ccccc2)cn1)=NO	none (no result: Rtt109 HAT inh, PfM18AAP inh, HDAC3 inhib, FAS TE block, ALR H2O2 inh)
COc1ccc(NC(=O)CSc2nc3[nH]c(=O)cc(O)c3s2)c(OC)c1	none (no result: PfM18AAP inh)
O=C(O)c1ccc(N2C(=O)CC(N3C(=O)/C(=C/c4ccc(Cl)cc4)SC3=S)C2=O)cc1 (centres undefined)	ALR H2O2 inh 100
COc1cccc(C2=N/C(=C\N(C)C)C(=O)O2)c1	UCH37 inh 25.0 (no result: ALR H2O2 inh)
CCC(C)/C(C)=N/NC(=O)c1ccc(CSc2nc3ccccc3s2)cc1 (centres undefined)	none (no result: UCH37 inh)
CC1(C)CCc2cc(-c3ccnc(=S)[nH]3)ccc2O1	ALR H2O2 inh 100
CCNC(=O)c1ccc(CSc2nc3ccccc3s2)cc1	ALR H2O2 inh 99
N#Cc1ccc(Nc2nc(-c3ccc(O)cc3O)cs2)cc1C(F)(F)F	FAS TE block 61 (no result: UCH37 inh, PfM18AAP inh)
N#C/C(=C\c1ccc([N+](=O)[O-])cc1)C(=O)Nc1ccccc1O	ALR H2O2 inh 86.4
S=c1[nH]nc(Nc2cccc(Cl)c2)s1	ALR H2O2 inh 99
Cc1ccc2c(c1)N(C)/C(=C/c1cccc[n+]1CCO)S2	none
O=[N+]([O-])c1cccc(C=NNc2nc(C(Cl)(Cl)Cl)nc3ccccc23)c1	none (no result: Rtt109 HAT inh, PfM18AAP inh, HDAC3 inhib, FAS TE block, ALR H2O2 inh)
CC(=O)Nc1ccc(SC[C@H](C)CN2CC[C@H](C(C)(C)C)CCC2=O)cc1	ALR H2O2 inh 99.2 (no result: PfM18AAP inh)
Cc1cccn2c(=O)nc(SCC(=O)Nc3cccc4ccccc34)nc12	ALR H2O2 inh 85.2 (no result: PfM18AAP inh)
O=C(CCc1ccc(S(=O)(=O)NC2CCCCC2)cc1)Nc1ccccc1	none
CCOC(=O)c1c(CNCCN(CC)CC)n(C)c2cc(Br)c(OC)cc12	Rtt109 HAT inh 65
Cc1ccc(N2C(=O)CS/C2=C(\C(Cl)=C(Cl)Cl)[N+](=O)[O-])cc1	ALR H2O2 inh 98
Cc1ccn2c(NC(C)(C)C)c(-c3cccs3)nc2c1	ALR H2O2 inh 99
Cc1cc(C(C)(C)CC(C)(C)C)ccc1OCCOCC[N+](C)(C)Cc1ccccc1	Rtt109 HAT inh 56.0 (no result: PfM18AAP inh)
CSc1ccccc1NC(=O)c1ccc([N+](=O)[O-])cc1	none
Cc1cccc(NCc2ccccc2O)c1C	ALR H2O2 inh 99
CCOC(=O)c1ccc2[nH]c3c(c2c1)CCCC3	ALR H2O2 inh 98
COc1ccc(OC)c(C2C(C#N)=C(N)Oc3cc(N)ccc32)c1 (centres undefined)	ALR H2O2 inh 99
Cc1cccc(NC(=S)NCCC(C)C)c1	ALR H2O2 inh 92
COC(=O)c1[nH]c2cc(OC)ccc2c1N=CN(C)C	ALR H2O2 inh 88
COc1ccnc(Oc2ccccc2)c1C#N	none
O=C(Nc1ccccc1O)c1ccc([N+](=O)[O-])cc1	HDAC3 inhib 52.8
COc1cccc(C(=O)NCC(=O)NN=Cc2ccc(OC(=O)c3cccs3)c(OC)c2)c1	none (no result: Rtt109 HAT inh, PfM18AAP inh, HDAC3 inhib, FAS TE block, ALR H2O2 inh)
